{"data": "Measured values of several laboratories", "target": "Mitogen-activated protein kinase kinase kinase 4 (MAP3K4, Homo sapiens, UniProt Q9Y6R4)", "note": "Protocols differ between the studies behind these lines."}
{"Compound": "CC#CC(=O)N1CCC[C@H]1c1nc(-c2ccc(C(=O)Nc3ccccn3)cc2)c2c(N)nccn12", "observed": "enzyme activity", "mode": "inhibitor", "concentration": "1 µM", "measurement": "inhibition", "value": "19%"}
{"Compound": "N#Cc1ccc(NC(=O)Nc2ccccc2)cc1", "observed": "cell-free assay", "method": "competition with immobilised ligand", "concentration": "25 µM", "measurement": "remaining binding", "value": "77%"}
{"Compound": "CO[C@@H]1[C@H](N(C)C(=O)c2ccccc2)C[C@H]2O[C@]1(C)n1c3ccccc3c3c4c(c5c6ccccc6n2c5c31)C(=O)NC4", "observed": "enzyme activity", "mode": "inhibitor", "concentration": "1 µM", "measurement": "inhibition", "value": "4%"}
{"Compound": "CCCCC(=O)Nc1ccc(-c2ccc3ncn(CCC)c(=O)c3c2)cn1", "observed": "binding", "method": "competition with immobilised ligand", "concentration": "0.5 µM", "measurement": "remaining binding", "value": "76%"}
{"Compound": "Cc1ccc(NC(=O)c2ccnc(C(F)(F)F)c2)cc1-c1cc(OCCO)nc(N2CCOCC2)c1", "observed": "binding", "method": "competition with immobilised ligand", "concentration": "1 µM", "measurement": "remaining binding", "value": "90%"}
{"Compound": "C#Cc1cnc(Nc2ccnc(CO)c2)nc1Nc1ccccc1S(C)(=O)=NC#N (centres unmarked)", "observed": "cell-free assay", "concentration": "1 µM", "measurement": "remaining signal", "value": "86%"}
{"Compound": "C[C@H]1CC[C@H](n2c3cnccc3c3cnc(Nc4ccc5c(n4)CCN(C(=O)CO)C5)nc32)CC1", "observed": "binding", "method": "competition with immobilised ligand", "concentration": "1 µM", "measurement": "remaining binding", "value": "100%"}
{"Compound": "C1=C/COCc2cc(ccc2OCCN2CCCC2)Nc2nccc(n2)-c2cccc(c2)COC/1", "observed": "binding", "concentration": "0.1 µM", "measurement": "remaining binding", "value": "100%"}
